Screens from PubChem BioAssay.
AF4-AF9 inh: MLL-AF4/AF9 protein interaction inhibition; AID 651704; AlphaScreen, biotin-AF4 peptide binding to FLAG-AF9; P42568; inhibition, % at 10 µM; hit rate 0.47% among 350,000;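 active = every replicate reaching a set inhibition limit, whatever the replicate mean, cut at about 25% in these data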;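 note: 0% = plate neutral control median and 100% = total signal loss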
ERp5 inh: ERp5 (human) disulfide isomerase inhibition | Q15084 | ERp5 insulin aggregation, absorbance 650 nm, 90 min | hit rate 0.05% among 350,000 | AID 651711 | inhibition, % at 9.99 µM;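 active = mean replicate inhibition above about 25%, with every replicate also reaching it, limit read from the data, passing the limit was not always enough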
SIRT5 block: inhibitors of human sirtuin-5 desuccinylase. Purified SirT5, succinyl-peptide AMC, trypsin-coupled fluorescence. inhibition, % at 15 µM. hit rate 1.1% among 330,000. AID 652115; in the data active = inhibition above about 15%
FN deposit inh: fibronectin deposition inhibition. AH1F fibroblasts, Alexa488-fibronectin deposition fluorescence, overnight. inhibition, % at 12.6 µM. AID 743247. hit rate 0.086% among 350,000;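 active = mean inhibition across replicates of 30% or more, regardless of how many single replicates reach that level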;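 note: positive control wells lacked labelled fibronectin entirely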
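material = AH1F fibroblast monolayer depositing Alexa488-labelled fibronectin into matrix | amount = 10000 AH1F cells/well | buffer or medium = DMEM plus 2% serum, read in PBS | incubation = 1 h cell adhesion before compound, then overnight fibronectin incubation | detection = fluorescence at 485 nm excitation, 525 nm emission | evaluation = percent inhibition as loss of matrix-bound fibronectin fluorescence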
PDI turbidity: inhibitors of human protein disulfide isomerase. inhibition, % at 10 µM. PDI insulin aggregation turbidity, A650, 90 min. hit rate 0.052% among 350,000. AID 588391;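 active = mean inhibition across replicates of 30% or more, whatever share of single replicates reach that level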
Target sequence (P07237 whole entry, looked up): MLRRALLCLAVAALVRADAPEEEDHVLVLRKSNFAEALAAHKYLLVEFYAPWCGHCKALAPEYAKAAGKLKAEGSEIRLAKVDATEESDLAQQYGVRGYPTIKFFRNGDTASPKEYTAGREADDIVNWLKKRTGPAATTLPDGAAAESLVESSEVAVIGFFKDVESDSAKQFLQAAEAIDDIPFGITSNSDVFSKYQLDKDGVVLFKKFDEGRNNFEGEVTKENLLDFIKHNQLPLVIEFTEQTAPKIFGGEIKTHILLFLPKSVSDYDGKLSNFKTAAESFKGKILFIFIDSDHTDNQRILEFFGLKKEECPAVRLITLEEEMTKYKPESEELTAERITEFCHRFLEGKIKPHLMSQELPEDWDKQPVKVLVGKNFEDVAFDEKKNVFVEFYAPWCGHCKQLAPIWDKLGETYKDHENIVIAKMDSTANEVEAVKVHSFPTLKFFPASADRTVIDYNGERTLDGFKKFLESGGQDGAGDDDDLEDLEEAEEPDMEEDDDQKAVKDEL
* marks the source's active call; other numbers are inactive results; · = no result shown; ! = a repeat was not active. Most compounds without a hit are left out; they make up all but 1.3% or so of the library.

SMILES	AF4-AF9 inh	ERp5 inh	SIRT5 block	FN deposit inh	PDI turbidity
C=CCC[C@@H](Cc1ccc(F)cc1)C(=O)OC[C@H](Cc1c[nH]c2ccccc12)NC(=O)[C@@H](CC=C)CC(=O)NCCO	3	-6	-1	-4	21
CC(C)NC(=O)N(C)C[C@H]1Oc2c(NC(=O)Nc3ccc(F)cc3)cccc2C(=O)N([C@@H](C)CO)C[C@H]1C	-2	-5	0	-6	·
O=C(NC1CCCCC1)N[C@H]1CC[C@@H](CC(=O)N2CCOCC2)O[C@H]1CO	0	-1	-1	5	·
CCn1ccnc1CN(C)C(=O)CC1C(=O)NCCN1Cc1c(F)cccc1Cl (stereo unspecified)	-2	-2	19*	·	-3
C[C@H](CO)N1C[C@H](C)[C@H](CN(C)Cc2cccnc2)Oc2cc(C#CC3CCCCC3)ccc2S1(=O)=O	4	1	12*	·	·
Cc1cccc(C)c1NC(=S)N(CCc1ccncc1)C(C)C	-8	3	16*	7	-12
CCOc1ccc(NC(=S)N(CCc2ccncc2)C(C)C)cc1	1	9	-1	1	-1
CC(C)C#Cc1ccc([C@@H]2[C@@H](CO)N3C(=O)CN(C(=O)NC4CCCC4)C[C@H]23)cc1	-1	5	11	-7	·
CSc1ccccc1C(=O)N1CCCCC1	-1	1	20*	-8	4
CCSc1ccc(-c2cc(NC=O)c3ncc(-c4cccc(C(=O)NCCN(C)C)c4)n3c2)cc1	43*	-7	3	8	-4
C[C@@H]1CN([C@H](C)CO)C(=O)c2cccc(NS(=O)(=O)c3ccc(F)cc3)c2O[C@@H]1CN(C)Cc1ccncc1	0	-1	3	·	·
Cc1ccc(C(=O)NCCN2C3=NC[C@H](Cc4ccc(O)cc4)N3C[C@H]2Cc2ccc(O)cc2)cc1Br	29*	1	·	-2	40*
CCOC(=O)c1c(C)[nH]c(C)c1C(=O)COC(=O)c1cc2ccccc2cc1O	-2	3	112*	1	-4
CCc1ccc(-c2cc(C)no2)cc1S(=O)(=O)Nc1cc(C)ccn1	1	4	32*	-4	-11
COc1ccc2c3c([nH]c2c1)[C@H](CO)N(C(C)=O)CC31CN(C(=O)c2ccc3c(c2)OCO3)C1	-6	-2	-2	·	·
C[C@H](CO)N1C[C@H](C)[C@H](CN(C)Cc2ccccc2)Oc2ccc(NC(=O)Nc3ccccc3)cc2C1=O	1	11	2	3	·
COCC(=O)N(C)C[C@@H]1Oc2cc(-c3ccccc3F)ccc2S(=O)(=O)N([C@@H](C)CO)C[C@@H]1C	-2	-1	0	-4	·
O=[N+]([O-])c1cc(CN2CCN(c3cccc(C(F)(F)F)c3)CC2)c2cccnc2c1O	36*	5	-3	0	·
CN1C(=O)c2cc(NC(=O)NC3CCCC3)ccc2OC[C@H]2O[C@@H](CC(=O)NC3CCC3)CC[C@@H]21	·	·	·	-11	·
C[C@H](CO)N1C[C@H](C)[C@H](CN(C)Cc2ccc(Oc3ccccc3)cc2)Oc2ccc(NC(=O)c3ccncc3)cc2C1=O	5	-7	1	-5	·
COc1cccc(CN(CCC(C)C)S(=O)(=O)c2cc(Br)ccc2Br)c1	-7	5	28*	3	0
CC(=O)CCc1ccc(OCC(=O)Nc2cccc(S(=O)(=O)N(C)c3ccccc3)c2)cc1	-4	-4	17*	-2	2
CN(CCOc1ccccc1)C(=O)c1cc([N+](=O)[O-])cc([N+](=O)[O-])c1	2	1	27*	6	1
NC(=O)c1cccc(-c2cnc3c(Nc4cccc(OC(F)(F)C(F)F)c4)nccn23)c1	-2	-1	·	-6	1
Cc1ccccc1NC1=C/C(=N\S(=O)(=O)c2cccs2)c2ccccc2C1=O	·	·	·	52*	-4
SMILES	AF4-AF9 inh	ERp5 inh	SIRT5 block	FN deposit inh	PDI turbidity
COCC(=O)N1CCC2(CC1)CN(Cc1ccccc1F)[C@H](CO)c1[nH]c3cc(OC)ccc3c12	-4	0	-4	·	·
C/C(=N\NC(=O)C1CC1(c1ccccc1)c1ccccc1)c1cccc([N+](=O)[O-])c1 (stereo unspecified)	-25	0	15*	2	-2
O=C(NCC(c1ccccc1)N1CCCC1)C1CCN(C(=O)Nc2ccccc2)CC1 (stereo unspecified)	2	2	0	·	-2
CCCCCC(=O)Nc1nc(C)c(-c2csc(Nc3cc(Cl)ccc3OC)n2)s1	3	-6	24*	-6	12
CC(C)(C)c1ccc(C(=O)N2[C@H](COCc3ccccc3)C=CS2(=O)=O)cc1	0	2	20*	-23	·
C[C@@H]1CN([C@@H](C)CO)C(=O)Cc2cc(NC(=O)Cc3ccccc3)ccc2O[C@@H]1CN(C)C(=O)Nc1ccc(C(F)(F)F)cc1	2	37*	4	·	·
COc1cc(O)c2c(c1)oc(=O)c1c3cc(O)c(O)cc3oc21	4	3	23*	·	·
c1ccc(COc2cccc(-c3cc4nc(NCCc5ccncc5)ccn4n3)c2)cc1	1	4	19*	-5	-5
COc1ccc(-n2cccc2/C=C2/NC(=O)N(c3cccc(Cl)c3)C2=O)cc1	-1	-6	4	-8	-7
CCCC(=O)N1CC2(C1)CN(C(=O)C1CCCCC1)[C@H](CO)c1[nH]c3cc(OC)ccc3c12	0	36*	1	·	·
COc1ccc(NC(=O)CN(c2cccc(C(F)(F)F)c2)S(C)(=O)=O)cc1OC	·	·	·	10	-9
O=C(NCc1nc2ccccc2[nH]1)C1=C[C@H](C2CCCCC2)C[C@H](OCCCCO)O1	-3	0	4	5	3
COc1ccccc1CN1C[C@@H]2N[C@H](C1)C2c1ccc(/C=C/c2ccccc2)cc1 (stereo partly specified)	30*	-4	3	-15	·
O=C(N/N=C/c1cc(Br)ccc1O)C(=O)Nc1ccccc1OC(F)(F)C(F)F	·	·	·	·	10
O=C(C1CCCC1)N1CC2(C1)[C@H](c1ccccc1)[C@H](CO)N2Cc1nccs1	0	0	18*	4	·
CC(=O)Nc1ccc(NC(=O)C(C)OC(=O)CC2CCCCC2)cc1 (stereo unspecified)	13	-4	4	3	10
O=C(NC1CCCCC1)N(Cc1ccccc1)Cc1ccco1	·	·	·	·	7
COC(=O)c1ccc(=O)c2nc3/c(=C/O)c(O)cc(=O)c3[nH]c12	-4	5	20*	·	·
Cc1cc(C(=O)Nc2cccc3c2O[C@@H](CN(C)Cc2ccccc2)[C@@H](C)CN([C@H](C)CO)C3=O)n(C)n1	-1	-5	-2	·	·
CCOc1ncccc1C(=O)NCCc1c[nH]c2ccccc12	-28	4	-3	5	9
C[C@@H]1CN([C@H](C)CO)C(=O)c2cccc(NC(=O)c3ccc(-c4nccs4)cc3)c2O[C@@H]1CN(C)Cc1ccc(Oc2ccccc2)cc1	0	-4	21*	·	·
O=C(CSc1nc2ncccc2[nH]1)NC1CCCC1	40*	-7	1	-22	·
